Reference: ChEMBL document CHEMBL1135746, “Structure-activity relationships of the antimalarial agent artemisinin. 7. Direct modification of (+)-artemisinin and in vivo antimalarial screening of new, potential preclinical antimalarial candidates” (J Med Chem, 2002)
In brackets after ≈: the same amount, converted by molar mass. Several values for one entry are separate records, joined by “and”; a condition that tells them apart may be missing. Identical values can stand only once. Activity calls are given as the source filed them. No cut-off for these calls is given here.

How the values were obtained:
[1] = test system: Plasmodium berghei; experiment: Antimalarial activity in Plasmodium berghei infected mice (Mus musculus) at 8 mg/kg/day peroral dose; assay type: functional; details: route oral
Procedure, shortened: (§1)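 CD-1 mice (16-18 g), quarantined 2 weeks, then infected with P. berghei (Thompson test). Treatment was given on days 3-5 postinfection. Subcutaneous dosing was a single injection; oral dosing was by gavage of a peanut-oil suspension. Groups of 5 mice were used. Survival was scored out of 5 and parasitemia was followed up to 60 days postinfection.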

[2] = test system: Plasmodium berghei; experiment: Antimalarial activity in Plasmodium berghei infected mice (Mus musculus) at 32 mg/kg/day subcutaneous dose; assay type: functional; procedure, shortened: as §1
[3] = test system: Plasmodium berghei; experiment: Antimalarial activity in Plasmodium berghei infected mice (Mus musculus) at 8 mg/kg/day subcutaneous dose; assay type: functional; procedure, shortened: as §1
[4] = test system: Plasmodium berghei; experiment: Antimalarial activity in Plasmodium berghei infected mice (Mus musculus) at 32 mg/kg/day peroral dose; assay type: functional; details: route oral; procedure, shortened: as §1
[5] = test system: Plasmodium berghei; experiment: Antimalarial activity in Plasmodium berghei infected mice (Mus musculus) after 128 mg/kg/day subcutaneous dose; assay type: functional; procedure, shortened: as §1
[6] = test system: Plasmodium yoelii; experiment: Effective dose ED90 against Plasmodium yoelii sspNS on subcutaneous dose; assay type: functional; details: sc
[7] = test system: Plasmodium falciparum; experiment: Inhibitory activity against Plasmodium falciparum K1; assay type: functional, organism-based
[8] = test system: Plasmodium berghei; experiment: Effective dose ED90 against Plasmodium berghei N in mice (Mus musculus) malaria model after subcutaneous administration; assay type: functional
[9] = test system: Plasmodium falciparum; experiment: Inhibitory activity against Plasmodium falciparum W2; assay type: functional, organism-based
Procedure, shortened: (§2)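 Parasitized human red blood cells were used in short-term microtitre cultures. Compounds were dissolved in DMSO and diluted 400-fold in culture medium with plasma, giving a starting concentration of at least 12 500 ng/mL. Activity was measured as inhibition of parasite uptake of a radiolabelled nucleic acid precursor.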

[10] = test system: Plasmodium falciparum; experiment: Inhibitory activity against Plasmodium falciparum D6; assay type: functional, organism-based; procedure, shortened: as §2
[11] = test system: Plasmodium yoelii; experiment: Effective subcutaneous dose ED50 against Plasmodium yoelii sspNS; assay type: functional; details: sc
[12] = test system: Plasmodium berghei; experiment: Effective dose ED50 against Plasmodium berghei N in mice (Mus musculus) malaria model after subcutaneous administration; assay type: functional; details: for ED50: Plasmodium berghei, sc, read-out: ED50
[13] = test system: Plasmodium falciparum; experiment: Inhibitory activity against Plasmodium falciparum NF54; assay type: functional, organism-based
[14] = test system: Plasmodium berghei; experiment: Effective dose ED50 against Plasmodium berghei N in mice (Mus musculus) malaria model after peroral administration; assay type: functional; details: Plasmodium berghei, po; read-out: ED50
[15] = test system: Plasmodium berghei; experiment: Effective dose ED90 against Plasmodium berghei N in mice (Mus musculus) malaria model after peroral administration; assay type: functional; details: po
[16] = test system: Plasmodium berghei; experiment: Effective dose ED90 against Plasmodium berghei N in mice (Mus musculus) malaria model after oral administration; assay type: functional
[17] = test system: Plasmodium berghei; experiment: Antimalarial activity in Plasmodium berghei infected mice (Mus musculus) at 128 mg/kg/day peroral dose; assay type: functional; details: route oral; procedure, shortened: as §1
[18] = test system: Plasmodium yoelii; experiment: Effective subcutaneous dose ED90 against Plasmodium yoelii NS; assay type: functional
[19] = test system: Plasmodium yoelii; experiment: Effective subcutaneous dose ED90 against Plasmodium yoelii sspNS; assay type: functional
[20] = test system: Plasmodium berghei; experiment: Antimalarial activity against Plasmodium berghei infected mice (Mus musculus) at 32 mg/kg/day subcutaneous dose; assay type: functional; procedure, shortened: as §1
[21] = test system: Plasmodium yoelii; experiment: Effective dose against Plasmodium yoelii NS after 10 mg/kg peroral dose in mice (Mus musculus) malaria model; Not active; assay type: functional, organism-based; set-up: dose 10 mg/kg
[22] = test system: Plasmodium berghei; experiment: Effective dose against Plasmodium berghei N in mice (Mus musculus) malaria model after peroral administration; assay type: functional; details: po
[23] = test system: Plasmodium berghei; experiment: Percent suppression of Plasmodium berghei N infection in mice (Mus musculus) malaria model after peroral dose; assay type: functional
[24] = test system: Plasmodium yoelii; experiment: Percent suppression of Plasmodium […] NS infection in mice (Mus musculus) malaria model after 10 mg/kg peroral dose; assay type: functional; details: route oral
[25] = Plasmodium berghei, sc, read-out: ED90

Structure (SMILES)	Activity [1]	Activity [2]	Activity [3]	Activity [4]	Activity [5]	ED90 [6]	IC50 [7]	IC50 [9]	IC50 [10]	ED50 [11]	ED50 [12]	IC50 [13]	ED90 [8, 25]	ED50 [14]	ED90 [15]	Activity [17]	other results
CCCC[C@H]1CO[C@@H]2O[C@]3(C)CC[C@H]4[C@H](C)CC[C@@H]1[C@@]24OO3	0	5	5	2	5												
C[C@@H]1CC[C@H]2[C@@H](CCCc3ccc(C(F)(F)F)cc3)CO[C@@H]3OC4(C)CC[C@@H]1[C@]32OO4 (single isomer, unassigned)						1.25 mg/kg	0.0395 µg/mL (≈ 0.0898 µM)	0.058 µg/mL (≈ 0.132 µM)	0.0281 µg/mL (≈ 0.0639 µM)	0.67 mg/kg	0.44 mg/kg	0.102 µg/mL (≈ 0.23 µM)					ED90 [8]: 0.8 mg/kg and 2.1 mg/kg
C[C@@H]1CC[C@H]2[C@@H](CCCc3cccc(C(F)(F)F)c3)CO[C@@H]3OC4(C)CC[C@@H]1[C@]32OO4 (single isomer, unassigned)						1 mg/kg	0.012 µg/mL (≈ 0.0272 µM)	0.0303 µg/mL (≈ 0.0688 µM)	0.00848 µg/mL (≈ 0.0193 µM)	0.6 mg/kg	0.4 mg/kg	0.0356 µg/mL (≈ 0.0808 µM)	0.75 mg/kg	1.25 mg/kg	4.4 mg/kg		
C[C@@H]1CC[C@H]2[C@@H](CCCc3ccccc3)CO[C@@H]3OC4(C)CC[C@@H]1[C@]32OO4 (single isomer, unassigned)	0	5	0	4	5				0.0009 µg/mL (≈ 0.00242 µM)							5	ED90 [16]: 3.4; ED90 [18]: 0.9; ED90 [12]: 1
C[C@@H]1CC[C@H]2[C@@H](CCCc3ccc(Cl)cc3)CO[C@@H]3OC4(C)CC[C@@H]1[C@]32OO4 (single isomer, unassigned)		5			5			0.0026 µg/mL (≈ 0.00639 µM)	0.0019 µg/mL (≈ 0.00467 µM)							5	ED90 [19]: 1; Survival dose [20]: 5
COc1ccc(CCC[C@H]2CO[C@@H]3OC4(C)CC[C@H]5[C@H](C)CC[C@@H]2[C@@]35OO4)cc1 (single isomer, unassigned)	0	5	0	5	5											5	
C[C@@H]1CC[C@H]2[C@@H](CCCc3cccc(Cl)c3)CO[C@@H]3OC4(C)CC[C@@H]1[C@]32OO4 (single isomer, unassigned)						1 mg/kg	0.0101 µg/mL (≈ 0.0247 µM)	0.0216 µg/mL (≈ 0.0531 µM)	0.00755 µg/mL (≈ 0.0186 µM)	0.6 mg/kg	0.5 mg/kg	0.0183 µg/mL (≈ 0.0449 µM)	0.9 mg/kg	2 mg/kg	8.3 mg/kg		
C[C@@H]1CC[C@H]2[C@@H](CCCc3cccc(F)c3)CO[C@@H]3OC4(C)CC[C@@H]1[C@]32OO4 (single isomer, unassigned)						1 mg/kg	0.0116 µg/mL (≈ 0.0296 µM)	0.0268 µg/mL (≈ 0.0687 µM)	0.00828 µg/mL (≈ 0.0212 µM)	0.58 mg/kg	0.46 mg/kg	0.0418 µg/mL (≈ 0.107 µM)	0.85 mg/kg	0.9 mg/kg	3.4 mg/kg		
C[C@@H]1CC[C@H]2[C@@H](CCCC(F)(F)F)CO[C@@H]3OC4(C)CC[C@@H]1[C@]32OO4 (single isomer, unassigned)								0.00887 µg/mL (≈ 0.0243 µM)	0.0125 µg/mL (≈ 0.0342 µM)								NA [21]: inactive; ED50 [22]: > 10 mg/kg; ED90 [22]: > 10 mg/kg; Activity [23]: 6.5%; Activity [24]: 0.3%
